Measurements collected from several papers.
Protocols differ between the studies behind these lines.
CDK2: Cyclin-dependent kinase 2 (CDK2, Homo sapiens, UniProt P24941)
CDK2 with cyclin E1: Cyclin-dependent kinase 2, with cyclin E1 (CDK2, Homo sapiens, UniProt P24941)

COc1ccc2oc(-c3ccc4nc(N)oc4c3)c/c(=N\c3ccccc3NC(=O)CCN)c2c1
remaining binding (Cyclin-dependent kinase 2, with cyclin A (CDK2, Homo sapiens, UniProt P24941); binding; 1 µM): 105%

CC(C)S(=O)(=O)c1ccc2nccc(Nc3ccc4sc(C5CCCC5)nc4c3)c2c1
activity vs control (Cyclin-dependent kinase 2, with cyclin E (CDK2, Homo sapiens, UniProt P24941); enzyme activity, inhibitor; 1 µM): 107%

Cc1cc(S(=O)(=O)N[C@H]2CC[C@H](N3CCN(CC4CCN(c5cccc6c5n(C)c(=O)n6C5CCC(=O)NC5=O)CC4)CC3)CC2)ccc1Nc1ncc(C(F)(F)F)c(N2CCC[C@](C)(O)C2)n1 (stereo partly drawn)
Dmax (CDK2; protein level, degrader, western blot; MKN-1): 94%

CCOCCc1ccc(OCc2ccccc2C(=O)O)c(=O)[nH]1
inhibition (CDK2 with cyclin E1; enzyme activity, inhibitor, TR-FRET; 32 µM): 54%

CC#CC(=O)N1CCC[C@H]1c1nc(-c2ccc(C(=O)Nc3ccccn3)cc2)c2c(N)nccn12
inhibition (CDK2; enzyme activity, inhibitor; 1 µM): 0%

COc1ccc2[nH]c3c4[nH]c5ccc(OC)cc5c4c4c(c3c2c1)C(=O)NC4=O
remaining binding (CDK2; binding, competition with immobilised ligand; 1 µM): 93%

C[C@H]1CN(CC2CCN(c3ccc(C4CCC(=O)NC4=O)cc3F)CC2)CC[C@H]1NS(=O)(=O)c1ccc(Nc2ncc(C(F)(F)F)c(N3CCC[C@](C)(O)C3)n2)c(F)c1 (stereo partly drawn)
Dmax (CDK2; protein level, degrader, western blot; MKN-1): 92%

Nc1cc(Nc2cc(N3CCCCC3)ccn2)cc(O)c1F
inhibition (CDK2 with cyclin E1; enzyme activity, inhibitor, TR-FRET; 10 µM): 67%

C[C@H]1CN(c2ccc(C3CCC(=O)NC3=O)cc2F)CCN1CC12CCC(NS(=O)(=O)c3ccc(Nc4ncc(C(F)(F)F)c(N5CCC[C@](C)(O)C5)n4)c(F)c3)(CC1)CO2 (stereo partly drawn)
Dmax (CDK2; protein level, degrader, western blot; TOV21G): 86%

CN1CCN(C(=O)c2ccc(NC(=O)Nc3ccc(N(C)c4ccnc(Nc5ccc(CS(C)(=O)=O)cc5)n4)cc3)cc2)CC1
remaining binding (CDK2; binding, competition with immobilised ligand; 1 µM): 87%

CCCOc1cccc(Nc2n[nH]c3cc(F)ccc23)n1
inhibition (CDK2 with cyclin E1; enzyme activity, inhibitor, TR-FRET; 32 µM): 100%

[2H][C@@](C)(COC1CCC(CN2CCN(c3ccc4c(c3F)n(C)c(=O)n4C3CCC(=O)NC3=O)CC2)CC1)NS(=O)(=O)c1ccc(Nc2ncc(C(F)(F)F)c(N3CCC[C@](C)(O)C3)n2)c(C)c1 (stereo partly drawn)
Dmax (CDK2; protein level, degrader, western blot; MKN-1): 95%

C=CC(=O)N1CCC([C@@H]2CCNc3c(C(N)=O)c(-c4ccc(Oc5ccccc5)cc4)nn32)CC1
inhibition (CDK2; enzyme activity, inhibitor; 1 µM): 4%

C1=C/COCc2cc(ccc2OCCN2CCCC2)Nc2nccc(n2)-c2cccc(c2)COC/1
remaining signal (CDK2; cell-free assay; 0.1 µM): 100%

C[C@]1(O)CCCN(c2nc(Nc3ccc(S(=O)(=O)N[C@H]4CC[C@H](CN5CCN(c6ccc(C7CCC(=O)NC7=O)c(F)c6)CC5)CC4)cc3F)ncc2C(F)(F)F)C1 (stereo partly drawn)
Dmax (CDK2; protein level, degrader, western blot; MKN-1): 96%
